In ChEMBL document CHEMBL1147099, “In vitro and in vivo antibacterial activities of heteroaryl isothiazolones against resistant gram-positive pathogens” (Antimicrob Agents Chemother, 2007):
Values after ≈ are worked out from the molar mass of the structure shown.

Experiments:
Streptococcus pyogenes = test: Antibacterial activity against Streptococcus pyogenes; type: functional
Summary of the method: (§1)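 Aerobic isolates run by CLSI broth microdilution in cation-adjusted Mueller-Hinton II broth (streptococci plus 2–5% lysed horse blood), about 5 × 10^5 CFU/ml final; 24 h at 35–37°C aerobically; MIC read as lowest concentration without visible growth.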

Staphylococcus aureus [1] = test: Antibacterial activity against methicillin-susceptible Staphylococcus aureus after 24 hrs by broth microdilution method; type: functional
Summary of the method: (§2)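 Broth microdilution per CLSI in cation-adjusted Mueller-Hinton II broth, final inoculum approximately 5 × 10^5 CFU/ml. Plates were incubated aerobically at 35 to 37°C for 24 h. MIC was the lowest concentration giving no visible growth. Reserpine, where used, was at a final concentration of 20 μg/ml.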

Streptococcus pneumoniae = test: Antibacterial activity against Streptococcus pneumoniae by agar dilution method; type: functional
[2] = Cmax in mouse at 50 mg/kg, sc; type: ADME, organism-based; set-up: dose 50 mg/kg, route subcutaneous; settings: in vivo
Summary of the method: (§3)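 Fasted mice given one subcutaneous dose (20 or 50 mg/kg); blood taken from groups of three at 0.08, 0.25, 0.5, 1, 2, 4, 8, 24 h. Plasma protein-precipitated with cold acetonitrile plus internal standard, LC-MS/MS (C8, positive ESI, SRM); calibration 5–15,000 ng/ml. Noncompartmental analysis of mean concentrations; AUC to last quantifiable point by linear trapezoidal rule.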

[3] = Cmax in mouse at 20 mg/kg, sc; type: ADME, organism-based; set-up: dose 20 mg/kg, route subcutaneous; settings: in vivo; summary of the method: as §3
Enterococcus faecalis = test: Antibacterial activity against Enterococcus faecalis; type: functional; summary of the method: as §1
[4] = Tmax in mouse at 50 mg/kg, sc; type: ADME, organism-based; set-up: dose 50 mg/kg, route subcutaneous; settings: in vivo; summary of the method: as §3
[5] = AUC (0-24 hrs) in mouse at 20 mg/kg, sc; type: ADME, organism-based; set-up: time < 24 hr, dose 20 mg/kg, route subcutaneous; settings: plasma; summary of the method: as §3
Enterococcus faecium = test: Antibacterial activity against Enterococcus faecium; type: functional; summary of the method: as §1
Streptococcus viridans = test: Antibacterial activity against Streptococcus viridans after 24 hrs by broth microdilution method; type: functional
Summary of the method: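 CLSI broth microdilution in cation-adjusted Mueller-Hinton II broth, final inoculum about 5 × 10^5 CFU/ml for most strains; streptococci supplemented with 2–5% lysed horse blood, H. influenzae in Haemophilus test medium. Aerobic incubation at 35–37°C for 24 h; MIC = lowest concentration with no visible growth.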

Staphylococcus aureus [6] = test: Antibacterial activity against methicillin-resistant Staphylococcus aureus after 24 hrs by broth microdilution method; type: functional; summary of the method: as §2
[7] = Tmax in mouse at 20 mg/kg, sc; type: ADME, organism-based; set-up: dose 20 mg/kg, route subcutaneous; settings: in vivo; summary of the method: as §3
[8] = Plasma half life in mouse at 50 mg/kg, sc; type: ADME, organism-based; set-up: dose 50 mg/kg, route subcutaneous
[9] = Plasma half life in mouse at 20 mg/kg, sc; type: ADME, organism-based; set-up: dose 20 mg/kg, route subcutaneous
[10] = AUC (0-24 hrs) in mouse at 50 mg/kg, sc; type: ADME, organism-based; set-up: time < 24 hr, dose 50 mg/kg, route subcutaneous; settings: plasma; summary of the method: as §3
Staphylococcus aureus [11] = test: Antibacterial activity against […] Staphylococcus aureus ATCC 29213 after 24 hrs by broth microdilution method; type: functional; settings: ATCC 29213, 24 h; summary of the method: as §2
Staphylococcus aureus [12] = test: Antibacterial activity against ethidium bromide-resistant Staphylococcus aureus BSA643 after 24 hrs by broth microdilution method; type: functional; settings: BSA643, 24 h; summary of the method: as §2
Staphylococcus aureus [13] = test: Effect on cellular viability of methicillin-sensitive Staphylococcus aureus ATCC 29213 by measuring the time required for recovery at 10 times MIC after 1 hr; type: functional
Summary of the method: (§4)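 S. aureus in log phase, approximately 2–4 × 10^7 CFU/ml in CAMHB, was exposed to 10× MIC for 1 h at 35 to 37°C with shaking, then diluted 1:1,000 into prewarmed CAMHB. Viable counts were taken hourly for 4 to 8 h. PAE = T − C, the time to a 1-log10 rise, treated versus untreated. Mean of two independent experiments.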

Staphylococcus aureus [14] = test: Effect on cellular viability of methicillin-resistant Staphylococcus aureus Mu50 at 10 times MIC by measuring the time required for recovery at 10 times MIC after 1 hr; type: functional; summary of the method: as §4
Staphylococcus aureus [15] = test: Antibacterial activity against ethidium bromide-resistant Staphylococcus aureus BSA678 after 24 hrs by broth microdilution method; type: functional; settings: BSA678, 24 h; summary of the method: as §2
Staphylococcus aureus [16] = test: microbe, parasite or virus in culture; settings: Mu50
Staphylococcus aureus [17] = test: Antibacterial activity against ethidium bromide-resistant Staphylococcus aureus Mu50 after 24 hrs by broth microdilution method; type: functional; settings: Mu50, 24 h; summary of the method: as §2
Staphylococcus aureus [18] = test: Antibacterial activity in CD1 mouse inoculated with methicillin-resistant Staphylococcus aureus ATCC 33591 in thigh assessed as reduction of bacterial population at 10 mg/kg, sc after 4 hrs; type: functional; settings: route subcutaneous
Summary of the method: (§5)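 Female CD-1 mice (19 to 28 g) were made neutropenic with cyclophosphamide 150 mg/kg i.p. at 4 days and 1 day before infection. Each thigh was injected i.m. with 0.1 ml of S. aureus suspension. A single s.c. dose was given 2 h postinfection, in groups of three mice. Thighs were homogenized in PBS and plated on trypticase soy agar overnight at 37°C. CFU/thigh was compared with controls at the time of treatment.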

Staphylococcus aureus [19] = test: Antibacterial activity in CD1 mouse inoculated with methicillin-resistant Staphylococcus aureus ATCC 33591 in thigh assessed as reduction of bacterial population at 10 mg/kg, sc after 6 hrs; type: functional; settings: route subcutaneous; summary of the method: as §5
Staphylococcus aureus [20] = test: Antibacterial activity in CD1 mouse inoculated with methicillin-sensitive Staphylococcus aureus ATCC 13709 in thigh assessed as reduction of CFU/thigh at 10 mg/kg, sc after 4 hrs; type: functional; settings: route subcutaneous; summary of the method: as §5
Staphylococcus aureus [21] = test: Antibacterial activity in CD1 mouse inoculated with methicillin-resistant Staphylococcus aureus ATCC 33591 in thigh assessed as reduction of bacterial population at 10 mg/kg, sc after 24 hrs; type: functional; settings: route subcutaneous; summary of the method: as §5
Staphylococcus aureus [22] = test: Antibacterial activity in CD1 mouse inoculated with methicillin-sensitive Staphylococcus aureus ATCC 13709 in thigh assessed as reduction of bacterial population at 10 mg/kg, sc after 24 hrs; type: functional; settings: route subcutaneous; summary of the method: as §5
Staphylococcus aureus [23] = test: Antibacterial activity in CD1 mouse inoculated with methicillin-resistant Staphylococcus aureus ATCC 33591 in thigh assessed as reduction of bacterial population at 10 mg/kg, sc after 8 hrs; type: functional; settings: route subcutaneous; summary of the method: as §5

Row | SMILES | MIC50 (Staphylococcus aureus [1]) [µg/mL] | MIC90 (Staphylococcus aureus [1]) [µg/mL] | MIC50 (Streptococcus pneumoniae) [µg/mL] | MIC90 (Streptococcus pneumoniae) [µg/mL] | MIC50 (Enterococcus faecalis) [µg/mL] | MIC90 (Enterococcus faecalis) [µg/mL] | MIC50 (Enterococcus faecium) [µg/mL] | MIC90 (Enterococcus faecium) [µg/mL] | MIC50 (Streptococcus viridans) [µg/mL] | MIC90 (Streptococcus viridans) [µg/mL] | MIC50 (Staphylococcus aureus [6]) [µg/mL] | MIC90 (Staphylococcus aureus [6]) [µg/mL] | other results
1 | CC(=O)NCC1CN(c2ccc(N3CCOCC3)c(F)c2)C(=O)O1 (single isomer, unassigned) [LINEZOLID] | 2 (≈ 5.93 µM) | 2 (≈ 5.93 µM) | 1 (≈ 2.96 µM) | 1 (≈ 2.96 µM) | 2 (≈ 5.93 µM) | > 16 | 2 (≈ 5.93 µM) | 2 (≈ 5.93 µM) | 1 (≈ 2.96 µM) | 1 (≈ 2.96 µM) | 2 (≈ 5.93 µM) | 2 (≈ 5.93 µM) | MIC50 (Streptococcus pyogenes): 1 µg/mL (≈ 2.96 µM); MIC90 (Streptococcus pyogenes): 1 µg/mL (≈ 2.96 µM); Cmax [2]: 25500 ng/mL; Cmax [3]: 12200 ng/mL; Tmax [4]: 1 h; AUC(0-t) at 24 h [5]: 29100 ng·h/mL; Tmax [7]: 0.5 h; half-life [8]: 2.18 h; half-life [9]: 1.17 h; AUC(0-t) at 24 h [10]: 112000 ng·h/mL
2 | COc1c(N2C[C@@H]3CCCN[C@@H]3C2)c(F)cc2c(=O)c(C(=O)O)cn(C3CC3)c12 [MOXIFLOXACIN] | – | – | – | – | – | – | – | – | – | – | – | – | MIC (Staphylococcus aureus [11]): 0.06 µg/mL (≈ 0.149 µM); MIC (Staphylococcus aureus [12]): 16 µg/mL (≈ 39.9 µM); Post anitbiotic effect (Staphylococcus aureus [13]): 1.6 h; Post anitbiotic effect (Staphylococcus aureus [14]): 1.5 h; MIC (Staphylococcus aureus [15]): > 64 µg/mL; MIC (Staphylococcus aureus [16]): 64 µg/mL (≈ 159 µM); MIC (Staphylococcus aureus [17]): 4 µg/mL (≈ 9.96 µM)
3 | CN[C@H](CC(C)C)C(=O)N[C@H]1C(=O)N[C@@H](CC(N)=O)C(=O)N[C@H]2C(=O)N[C@H]3C(=O)N[C@H](C(=O)N[C@H](C(=O)O)c4cc(O)cc(O)c4-c4cc3ccc4O)[C@H](O)c3ccc(c(Cl)c3)Oc3cc2cc(c3O[C@@H]2O[C@H](CO)[C@@H](O)[C@H](O)[C@H]2O[C@H]2C[C@](C)(N)[C@H](O)[C@H](C)O2)Oc2ccc(cc2Cl)[C@H]1O [VANCOMYCIN] | 1 (≈ 0.69 µM) | 2 (≈ 1.38 µM) | 0.5 (≈ 0.345 µM) | 0.5 (≈ 0.345 µM) | 2 (≈ 1.38 µM) | > 32 | > 32 | > 32 | 0.5 (≈ 0.345 µM) | 1 (≈ 0.69 µM) | 1 (≈ 0.69 µM) | 8 (≈ 5.52 µM) | CFU/ml (Staphylococcus aureus [18]): 0.32; CFU/ml (Staphylococcus aureus [19]): 0.49; CFU/ml (Staphylococcus aureus [20]): 0.31; CFU/ml (Staphylococcus aureus [21]): 0.31; CFU/ml (Staphylococcus aureus [22]): 1.37; CFU/ml (Staphylococcus aureus [23]): 0.58
